Non-standard residues stand in square brackets, D forms with d. Residues, ends and D or L forms follow the SMILES beside them. Phe(4-Br) = N[C@@H](Cc1ccc(Br)cc1)C(=O)O; NMeCha = CN[C@@H](CC1CCCCC1)C(=O)O; hArg = N=C(N)NCCCC[C@H](N)C(=O)O; Nle = CCCC[C@H](N)C(=O)O; Aib = CC(C)(N)C(=O)O
Legend:
[1] = test system: Mus musculus; experiment: Hypotensive effect in anesthetized wild type mouse assessed as change in mean arterial blood pressure at 1.4 uM/Kg, iv administered via right jugular vein measured for 60 mins; type: functional; conditions: 1 h
Method in brief: (§1)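 Anesthetized mice received peptide at 1.4 μM kg−1 body weight, or equal-volume saline, by injection into the right jugular vein (n = 3). HR, MABP, SBP and DBP were recorded from blood pressure traces and reported as mean ± S.E.M.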

[2] = test system: Mus musculus; experiment: Hypotensive effect in anesthetized wild type mouse assessed as total time duration of hypotensive effect at 1.4 uM/Kg, iv administered via right jugular vein measured for 60 mins; type: functional; conditions: 1 h; method in brief: as §1
[3] = Stability in mouse plasma assessed as half life at 1 mM measured for 24 hrs by LC-MS analysis; type: ADME, cell-free
Method in brief: (§2)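 Plasma (20 μL, human or murine) prewarmed to 37 °C, then 5 μL of 1 mM peptide added and incubated at 37 °C. Samples quenched at 1, 3, 6 and 24 h with 6 M GuHCl/80% ACN and Dans-YVG internal standard, centrifuged, solid-phase extracted and analyzed by LC-MS. Peptide/standard peak-area ratio normalized to 0 h; triplicates.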

[4] = target: T1, Apelin receptor (Rattus norvegicus, UniProt Q9JHG3); experiment: Displacement of [125I]-pyr-1-apelin-13 from EGFP tagged rat apelin receptor expressed in CHO cell membrane incubated for 3 hrs by gamma counter analysis; type: cell membranes
T1 sequence (Q9JHG3 whole entry): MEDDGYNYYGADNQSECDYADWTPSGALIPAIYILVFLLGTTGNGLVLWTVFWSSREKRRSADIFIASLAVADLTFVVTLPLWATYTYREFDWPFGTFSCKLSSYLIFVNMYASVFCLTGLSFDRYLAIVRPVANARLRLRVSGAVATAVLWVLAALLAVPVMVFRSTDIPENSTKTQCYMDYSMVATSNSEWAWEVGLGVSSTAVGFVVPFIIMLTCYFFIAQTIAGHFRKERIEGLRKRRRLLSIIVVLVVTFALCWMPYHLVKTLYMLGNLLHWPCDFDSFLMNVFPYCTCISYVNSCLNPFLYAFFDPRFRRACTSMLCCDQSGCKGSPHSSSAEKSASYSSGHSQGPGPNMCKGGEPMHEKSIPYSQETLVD
Method in brief: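 Crude membranes (1 μg/assay) from CHO cells stably expressing wild-type rat APJ-EGFP, incubated 3 h at 20 °C with 0.2 nM [125I]-pyr-1-apelin-13 (Lys8 Bolton–Hunter monoiodinated) and competitor at various concentrations. Binding buffer: 50 mM HEPES, 5 mM MgCl2, 1% BSA, pH 7.5. Quenched with cold buffer, GF/C filtered and washed, gamma counted; triplicates.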

[5] = target: T2, Neprilysin (Homo sapiens, UniProt P08473); experiment: Proteolytic stability assessed as recombinant human NEP-mediated compound degradation incubated for 24 hrs by LC-MS analysis; type: ADME
Method in brief: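 Recombinant human NEP diluted to 2 ng μL−1 in NEP-B buffer and preincubated 10 min at 37 °C. Peptide (1 mM aqueous solution) added and incubated at 37 °C. Aliquots taken at 0, 2, 10, 20 and 48 h, quenched and quantified by LC-MS; triplicate per time point.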

[6] = Protein binding in pooled human plasma at 100 uM incubated for 3 hrs by equilibrium dialysis method; type: ADME, cell-free; conditions: read-out: PPB (converted)
Method in brief: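 Equilibrium dialysis. DMSO stock (1 mM) diluted to 100 μM final in 55% pooled human plasma stabilized with EDTA and MLN-4760, dialyzed against PBS pH 7.4 at 37 °C, 120 rpm, 3 h. Retentate diluted with PBS and dialysate with plasma, then quenched with 10% TFA/acetonitrile. Dans-YVG internal standard added, centrifuged, LC-MS.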

[7] = Stability in human plasma assessed as half life at 1 mM measured for 24 hrs by LC-MS analysis; type: ADME, cell-free; method in brief: as §2
[8] = target: T3, Apelin receptor (Homo sapiens, UniProt P35414); experiment: Activation of recombinant human APJ receptor expressed in rat Chem-5 cells assessed as increase in Ca2+ mobilization by FLIPR Calcium 6-QF fluorescent dye based assay; type: cell-based
T3 sequence (P35414 whole entry): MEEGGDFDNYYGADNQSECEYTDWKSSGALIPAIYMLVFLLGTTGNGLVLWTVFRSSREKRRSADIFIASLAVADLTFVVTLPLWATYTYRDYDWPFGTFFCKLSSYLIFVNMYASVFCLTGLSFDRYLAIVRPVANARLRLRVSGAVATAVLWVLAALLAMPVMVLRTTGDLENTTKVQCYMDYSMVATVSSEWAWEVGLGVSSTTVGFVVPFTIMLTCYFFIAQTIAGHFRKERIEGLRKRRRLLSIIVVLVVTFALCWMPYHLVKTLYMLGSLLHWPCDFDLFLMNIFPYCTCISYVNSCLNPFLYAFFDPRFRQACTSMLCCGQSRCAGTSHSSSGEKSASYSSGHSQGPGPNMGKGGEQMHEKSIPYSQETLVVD
Method in brief: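 Frozen Chem-5 cells stably expressing human APJ, thawed per supplier protocol, loaded 1 h with Calcium 6-QF dye in HBSS/20 mM HEPES/0.2% DMSO/2.5 mM probenecid, pH 7.6. Cells washed three times and rested 10 min, then read on FLIPR. Agonist response taken as maximum fluorescence change over baseline. pEC50 from four-parameter logistic fit; triplicates.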

[9] = target: T2, Neprilysin; experiment: Proteolytic stability assessed as recombinant human NEP-mediated compound degradation by measuring half life incubated for 24 hrs by LC-MS analysis; type: ADME; conditions: 24 h

T2 sequence (P08473 whole entry): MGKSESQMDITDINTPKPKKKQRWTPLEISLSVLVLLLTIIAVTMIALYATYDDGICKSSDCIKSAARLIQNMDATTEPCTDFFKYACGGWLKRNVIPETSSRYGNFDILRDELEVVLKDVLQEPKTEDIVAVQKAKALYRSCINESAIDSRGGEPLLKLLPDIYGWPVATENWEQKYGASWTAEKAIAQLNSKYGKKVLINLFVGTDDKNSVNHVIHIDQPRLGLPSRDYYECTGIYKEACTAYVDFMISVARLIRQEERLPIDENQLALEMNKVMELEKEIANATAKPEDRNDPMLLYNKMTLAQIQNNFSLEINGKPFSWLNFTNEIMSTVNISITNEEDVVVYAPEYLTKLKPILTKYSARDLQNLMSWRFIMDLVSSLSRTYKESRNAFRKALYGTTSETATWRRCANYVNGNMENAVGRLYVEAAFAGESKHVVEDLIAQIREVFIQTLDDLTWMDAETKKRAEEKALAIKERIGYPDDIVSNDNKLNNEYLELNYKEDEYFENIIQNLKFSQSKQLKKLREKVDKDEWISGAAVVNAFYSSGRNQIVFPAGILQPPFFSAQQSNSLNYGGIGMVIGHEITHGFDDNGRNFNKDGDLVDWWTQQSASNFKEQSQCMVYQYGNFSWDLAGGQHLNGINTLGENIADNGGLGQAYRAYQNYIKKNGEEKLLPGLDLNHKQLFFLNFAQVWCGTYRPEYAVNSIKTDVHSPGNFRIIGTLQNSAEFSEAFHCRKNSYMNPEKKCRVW

half-life at 1000 µM [3] [min] | Ki [4] [nM] | Stability [5] | fraction unbound at 3 h, 100 µM [6] | half-life at 1000 µM [7] [min] | EC50 [8] [nM] | t1/2 [9] [min] | Compound | Activity [1] [mmHg] | Time [2] [min]
21.6 | 0.646 | Stable | 0.31 | 205 | 72.4 |  | CCCC[C@H](NC(=O)[C@@H]1CCCN1C(=O)CNC(=O)[C@H](CCCCN)NC(=O)[C@H](Cc1c[nH]cn1)NC(=O)[C@H](CO)NC(=O)[C@H](CC1CCCCC1)N(C)C(=O)[C@H](CCCCNC(=N)N)NC(=O)[C@@H]1CCCN1C(=O)[C@H](CCCNC(=N)N)NC(=O)[C@H](CCC(N)=O)NC(=O)[C@H](CCCNC(=N)N)NC(=O)[C@H](CCCNC(=N)N)NC(=O)[C@H](Cc1ccccc1)NC(=O)[C@@H](N)CCCCN)C(=O)NC(C)(C)C(=O)N[C@@H](Cc1ccc(Br)cc1)C(=O)O (H-KFRRQRP[hArg][NMeCha]SHKGP[Nle][Aib][Phe(4-Br)]-OH) | 47.57 | 60
26.4 | 2 | Stable | 0.32 | 174 | 16.2 |  | CCCC[C@H](NC(=O)[C@@H]1CCCN1C(=O)CNC(=O)[C@H](CCCCN)NC(=O)[C@H](Cc1c[nH]cn1)NC(=O)[C@H](CO)NC(=O)[C@H](CC1CCCCC1)N(C)C(=O)[C@H](CCCNC(=N)N)NC(=O)[C@@H]1CCCN1C(=O)[C@H](CCCNC(=N)N)NC(=O)[C@H](CCC(N)=O)NC(=O)[C@H](CCCNC(=N)N)NC(=O)[C@H](CCCNC(=N)N)NC(=O)[C@H](Cc1ccccc1)NC(=O)[C@@H](N)CCCCN)C(=O)NC(C)(C)C(=O)N[C@@H](Cc1ccc(Br)cc1)C(=O)O (H-KFRRQRPR[NMeCha]SHKGP[Nle][Aib][Phe(4-Br)]-OH) | 28.83 | 60
 |  |  | 0.43 | 54 | 4.27 | 657 | CCCC[C@H](NC(=O)[C@@H]1CCCN1C(=O)CNC(=O)[C@H](CCCCN)NC(=O)[C@H](Cc1c[nH]cn1)NC(=O)[C@H](CO)NC(=O)[C@H](CC(C)C)NC(=O)[C@H](CCCNC(=N)N)NC(=O)[C@@H]1CCCN1C(=O)[C@H](CCCNC(=N)N)NC(=O)[C@H](CCC(N)=O)NC(=O)[C@H](CCCNC(=N)N)NC(=O)[C@H](CCCNC(=N)N)NC(=O)[C@H](Cc1ccccc1)NC(=O)[C@@H](N)CCCCN)C(=O)NC(C)(C)C(=O)N[C@@H](Cc1ccc(Br)cc1)C(=O)O (H-KFRRQRPRLSHKGP[Nle][Aib][Phe(4-Br)]-OH) | 10.24 | 33
